# Assay results as given in ChEMBL document CHEMBL1240422, “Design, synthesis and biological evaluation of 3,5-diaryl-isoxazoline/isoxazole-pyrrolobenzodiazepine conjugates as potential anticancer agents” (2010).
# Activity calls are given as the source filed them. The calls are words filed in the database; no cut-off is given here.
# What was measured:
# SNB-19 = assay: Anticancer activity against human SNB19 cells after 48 hrs by SRB assay; format: functional; conditions: SNB-19, 48 h
# CCRF-CEM = assay: Anticancer activity against human CCRF-CEM cells after 48 hrs by SRB assay; format: functional
# KM12 = assay: Anticancer activity against human KM12 cells after 48 hrs by SRB assay; format: functional; conditions: KM12, 48 h
# 786-0 = assay: Anticancer activity against human 786-0 cells after 48 hrs by SRB assay; format: functional; conditions: 786-0, 48 h
# SNB-75 = assay: Anticancer activity against human SNB75 cells after 48 hrs by SRB assay; format: functional; conditions: SNB-75, 48 h
# HCT-116 = assay: Anticancer activity against human HCT116 cells after 48 hrs by SRB assay; format: functional; conditions: HCT-116, 48 h
# HL-60(TB) = assay: Anticancer activity against human HL-60(TB) cells after 48 hrs by SRB assay; format: functional; conditions: HL-60, 48 h
# A-375 [1] = assay: Cell cycle arrest in human A375 cells assessed as accumulation at S phase at 4 uM after 24 hrs using propidium iodide staining by FACS; format: functional
# Procedure, shortened: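 Treated A375 cells (24 h) were harvested with trypsin-EDTA and fixed in ice-cold 70% ethanol (4 °C, 30 min). After a PBS wash, they were incubated with 1 mg/mL RNase A (37 °C, 30 min) and stained with propidium iodide solution containing trisodium citrate and Triton X-100. DNA content was measured by flow cytometry on 20,000 events. Controls were DMSO-treated.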
# SW-620 = assay: Anticancer activity against human SW620 cells after 48 hrs by SRB assay; format: functional; conditions: SW-620, 48 h
# MDA-MB-435 = assay: Anticancer activity against human MDA-MB-435 cells after 48 hrs by SRB assay; format: functional; conditions: MDA-MB-435, 48 h
# SF-268 = assay: Anticancer activity against human SF268 cells after 48 hrs by SRB assay; format: functional; conditions: SF-268, 48 h
# EKVX = assay: Anticancer activity against human EKVX cells after 48 hrs by SRB assay; format: functional
# MDA-MB-468 = assay: Anticancer activity against human MDA-MB-468 cells after 48 hrs by SRB assay; format: functional; conditions: MDA-MB-468, 48 h
# LOX IMVI = assay: Anticancer activity against human LOXIMVI cells after 48 hrs by SRB assay; format: functional
# HOP-62 = assay: Anticancer activity against human HOP62 cells after 48 hrs by SRB assay; format: functional; conditions: HOP-62, 48 h
# Procedure, shortened: (§1)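 Grown in RPMI 1640 with 10% FBS and 2 mM L-glutamine at 37 °C, 5% CO2. Seeded at densities set by doubling time, then preincubated 24 h. Continuous 48 h drug exposure at four concentrations (0.1, 1, 10, 100), triplicate wells. Fixed with cold TCA (final 10%) at 4 °C, 60 min. Stained with 0.4% SRB in 1% acetic acid, eluted with 10 mM Tris base, read at 540/690 nm. Percent growth versus control wells.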
# RPMI-8226 = assay: Anticancer activity against human RPMI8226 cells after 48 hrs by SRB assay; format: functional; conditions: RPMI-8226, 48 h
# HCT-15 = assay: Anticancer activity against human HCT15 cells after 48 hrs by SRB assay; format: functional; conditions: HCT-15, 48 h
# OVCAR-4 = assay: Anticancer activity against human OVCAR4 cells after 48 hrs by SRB assay; format: functional; conditions: OVCAR-4, 48 h
# U-251 = assay: Anticancer activity against human U251 cells after 48 hrs by SRB assay; format: functional; conditions: U-251, 48 h
# T47D = assay: Anticancer activity against human T47D cells after 48 hrs by SRB assay; format: functional
# HOP-92 = assay: Anticancer activity against human HOP92 cells after 48 hrs by SRB assay; format: functional; conditions: HOP-92, 48 h
# NCI-H226 = assay: Anticancer activity against human NCI-H226 cells after 48 hrs by SRB assay; format: functional; conditions: NCI-H226, 48 h
# SK-OV-3 = assay: Anticancer activity against human SKOV3 cells after 48 hrs by SRB assay; format: functional; conditions: SK-OV-3, 48 h
# ACHN = assay: Anticancer activity against human ACHN cells after 48 hrs by SRB assay; format: functional
# OVCAR-3 = assay: Anticancer activity against human OVCAR-3 cells after 48 hrs by SRB assay; format: functional; conditions: OVCAR-3, 48 h
# MOLT-4 = assay: Anticancer activity against human MOLT4 cells after 48 hrs by SRB assay; format: functional; conditions: MOLT-4, 48 h
# COLO 205 = assay: Anticancer activity against human COLO205 cells after 48 hrs by SRB assay; format: functional; conditions: COLO 205, 48 h; procedure, shortened: as §1
# NCI-H322M = assay: Anticancer activity against human NCI-H322M cells after 48 hrs by SRB assay; format: functional
# OVCAR-5 = assay: Anticancer activity against human OVCAR5 cells after 48 hrs by SRB assay; format: functional; conditions: OVCAR-5, 48 h
# TK-10 = assay: Anticancer activity against human TK10 cells after 48 hrs by SRB assay; format: functional; conditions: TK-10, 48 h
# NCI-H522 = assay: Anticancer activity against human NCI-H522 cells after 48 hrs by SRB assay; format: functional; conditions: NCI-H522, 48 h
# PC-3 = assay: Anticancer activity against human PC3 cells after 48 hrs by SRB assay; format: functional; conditions: PC-3, 48 h; procedure, shortened: as §1
# SN12C = assay: Anticancer activity against human SN12C cells after 48 hrs by SRB assay; format: functional
# IGROV-1 = assay: Anticancer activity against human IGROV1 cells after 48 hrs by SRB assay; format: functional; conditions: IGROV-1, 48 h
# RXF 393 = assay: Anticancer activity against human […] cells after 48 hrs by SRB assay; format: functional; conditions: RXF 393, 48 h
# A-375 [2] = assay: Induction of apoptosis in human A375 cells assessed as reduction in CDK2 protein level at 4 uM after 24 hrs by Western blotting; format: functional, cell-based
# Procedure, shortened: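 A375 cells were treated for 24 h and lysed in ice-cold RIPA buffer (1% NP-40, 0.5% deoxycholate, 0.1% SDS, protease inhibitors). Protein was quantified by Bradford assay, and 30 µg/lane was run on 12% SDS-PAGE and transferred to PVDF. Membranes were blocked 2 h at RT in TBST with 5% blocker, incubated with primary antibody overnight at 4 °C, then with HRP secondary (1:2000, 1 h, RT). Detection was by chemiluminescence, with β-actin as loading control.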
# SR = assay: Anticancer activity against human SR cells after 48 hrs by SRB assay; format: functional
# BT-549 = assay: Anticancer activity against human BT549 cells after 48 hrs by SRB assay; format: functional; conditions: BT-549, 48 h
# K562 = assay: Anticancer activity against human K562 cells after 48 hrs by SRB assay; format: functional; conditions: K562, 48 h
# SK-MEL-5 = assay: Anticancer activity against human SK-MEL-5 cells after 48 hrs by SRB assay; format: functional; conditions: SK-MEL-5, 48 h
# UACC-257 = assay: Anticancer activity against human UACC257 cells after 48 hrs by SRB assay; format: functional; conditions: UACC-257, 48 h
# HT-29 = assay: Anticancer activity against human HT-29 cells after 48 hrs by SRB assay; format: functional; conditions: HT-29, 48 h
smiles,measurement,setting,value
COc1ccc(C2=NOC(c3cc(OC)c(OC)c(OC)c3)C2)cc1OCCCCOc1cc2c(cc1OC)C(=O)N1CCC[C@H]1C=N2 (some centres not stated),GI50,SNB-19,340 nM
same,GI50,CCRF-CEM,160 nM
same,GI50,KM12,220 nM
same,GI50,786-0,280 nM
same,GI50,SNB-75,320 nM
same,GI50,HCT-116,180 nM
same,GI50,HL-60(TB),180 nM
same,Activity,A-375 [1],3.52%
same,GI50,SW-620,230 nM
same,GI50,MDA-MB-435,170 nM
same,GI50,SF-268,340 nM
same,GI50,EKVX,460 nM
same,GI50,MDA-MB-468,220 nM
same,GI50,LOX IMVI,220 nM
same,GI50,HOP-62,270 nM
same,GI50,RPMI-8226,240 nM
same,GI50,HCT-15,180 nM
same,GI50,OVCAR-4,400 nM
same,GI50,U-251,300 nM
same,GI50,T47D,280 nM
same,GI50,HOP-92,310 nM
same,GI50,NCI-H226,170 nM
same,GI50,SK-OV-3,470 nM
same,GI50,ACHN,280 nM
same,GI50,OVCAR-3,270 nM
same,GI50,MOLT-4,200 nM
same,GI50,COLO 205,210 nM
same,GI50,NCI-H322M,340 nM
same,GI50,OVCAR-5,420 nM
same,GI50,TK-10,280 nM
same,GI50,NCI-H522,120 nM
same,GI50,PC-3,2480 nM
same,GI50,SN12C,300 nM
same,GI50,IGROV-1,240 nM
same,GI50,RXF 393,210 nM
same,Activity,A-375 [2],Active
same,GI50,SR,140 nM
same,GI50,BT-549,90 nM
same,GI50,K562,120 nM
same,GI50,SK-MEL-5,160 nM
same,GI50,UACC-257,270 nM
same,GI50,HT-29,360 nM
